Assay outcomes as filed in PubChem BioAssay.
HIF activator: HIF pathway transcriptional activation; U2OS HRE-luciferase reporter, luminescence; normalized: DMSO 0%, desferrioxamine 100%; activation, % at 7.5 µM (by protocol); actives 0.32% (n = 300,000); AID 1910;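 active = mean activation of at least 10% of the iron chelator positive control signal, with at least half of replicates also reaching 10%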
ARNT-TACC3 inh: disruptors of human ARNT/TACC3 interaction; AlphaScreen His-ARNT PAS-B/GST-TACC3 binding, luminescence; TACC3 fragment carries E629A point mutation; inhibition, % at 9.99 µM; actives 0.66% (n = 390,000); AID 623870; Q9Y6A5;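 active = mean inhibition of replicates at least 50% and at least half of replicates each reaching 50%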;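 also: 0% = complete ARNT plus TACC3 wells and 100% = ARNT alone without TACC3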
T cruzi inh: T. cruzi replication inhibition; T. cruzi beta-gal in NIH3T3, luminescence, 90 h; inhibition, % (no concentration beside the values); actives 1.4% (n = 300,000);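 active = mean inhibition across valid replicates above about 55%, limit read from the data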;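 also: signal also drops with host cell toxicity which is not excluded here; 0% = plate median of DMSO wells and 100% = zero luminescence signal; higher percent means less beta-gal luminescence so fewer parasites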
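assay system = mouse NIH/3T3 fibroblasts infected with β-gal-expressing T. cruzi Tulahuen C4 | input = 5,000 NIH/3T3 host cells per well | buffer or medium = DMEM plus 2% FBS | timing = 3 h host attachment, then at least 90 h co-culture | measured by = GalScreen luminescence, 60 min | evaluation = luminescence reflecting intracellular parasite burden, expressed as percent inhibition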
AI-2 QS mod: modulators of Vibrio harveyi AI-2 quorum sensing system; Vibrio harveyi JMH597 AI-2 luminescence/OD600 ratio, 9 h; hits give low values; strain lacks LuxN and CqsS sensors; 0 = neutral-control median; activity change, % at 7.5 µM; actives 0.4% (n = 300,000); AID 2094; in the data active = activity change below about -75%, passing the limit was not always enough;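 also: luminescence divided by OD600 gain over 9 h not by final OD600 alone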
ARNT Alpha ctr-1: interferes with AlphaScreen signal, flagging false ARNT-TACC3 hits; shares compounds with ARNT-TACC3 inh; His-ARNT PASB-GST AlphaScreen artifact counter-screen, luminescence; AC50, µM (series often up to 68 µM), without a hit: at the highest dose activity change, negative = signal decrease; actives 50% (n = 1,200); AID 651705;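 active = every separate test run was called active for a drop in luminescence, with AC50 within twice the top valid dose, actives reach about 71 µM in these data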
ARNT Alpha ctr-2: AlphaScreen artifact flagged for ARNT-TACC3 inhibitors; shares compounds with ARNT-TACC3 inh; Dual-tagged His-ARNT PASB-GST AlphaScreen artifact counter-screen; AC50, µM; actives 70% (n = 45); AID 720564;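 active = luminescence drop, with half-maximal potency fitted within twice the sample's top valid dose, cut at about 70 µM in these data; inactive = the rest, including signal moving the wrong way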
Starred values were filed as active, the others as inactive; ? = inconclusive; · = no result given; [ ] = another dose, or the depositor's remark. The list is not random: actives were taken first. Their share in the collection is about 2%.

SMILES | HIF activator | ARNT-TACC3 inh | T cruzi inh | AI-2 QS mod | ARNT Alpha ctr-1 | others
O=C(NC(=S)Nc1nc(-c2ccc(Br)cc2)cs1)c1ccco1 | 0 | -6 | 14 | 21 | ·
Oc1cc(-c2ccncc2)cc2cccnc12 | · | 67* | · | · | 12µM*
CC(=O)N(C)C[C@@H]1Oc2cc(C#CC(C)(C)O)ccc2S(=O)(=O)N([C@@H](C)CO)C[C@H]1C | · | -7 | · | · | ·
C[C@H]1CN([C@@H](C)CO)C(=O)c2cccc(NC(=O)c3cnccn3)c2O[C@H]1CN(C)C | · | -4 | · | · | ·
COc1ccccc1Nc1cc2cc(Br)ccc2c(=O)[nH]1 | 0 | 55* | -7 | 20 | -26%
O=S(=O)(c1cccc(Br)c1)N1CCN(c2ccnc3cc(Cl)ccc23)CC1 | 0 | -4 | 25 | -2 | ·
Cc1[nH][nH]c(=O)c1C(c1ccc(-c2cccc(C(=O)O)c2)o1)c1c(C)[nH][nH]c1=O | 0 | 10 | -16 | 21 | ·
O=C(Nc1ncc2ccccc2n1)c1cc(-c2ccccc2)on1 | · | · | · | · | 6%[38 µM]
O=C(NC[C@@H]1[C@H](c2ccccc2)[C@H](CO)N1Cc1ccccn1)C1CCC1 | · | 60* | · | · | -22%[42 µM]
CC(C)NC(=O)N(C)C[C@H]1OCCCC[C@H](C)Oc2ccc(NC(=O)Nc3ccccc3)cc2C(=O)N([C@H](C)CO)C[C@@H]1C | · | 108* | · | · | -7%[42 µM]
Cc1ccc(C(c2nnnn2C2CCCC2)N2CCN(c3nc4ccccc4s3)CC2)cc1 (stereo not given) | -1 | -12 | 47 | 34 | ·
C[C@@H]1CN([C@@H](C)CO)C(=O)Cc2cc(NC(=O)C3CCCCC3)ccc2O[C@H]1CN(C)S(=O)(=O)c1cccs1 | · | -1 | · | · | ·
CN(C)CC(=O)N1CC[C@@H]2[C@H]1c1cc(Br)ccc1N(C)[C@H]2CO | · | 11 | · | · | ·
O=C(C[C@H]1C=C[C@@H](NC(=O)c2ccc3c(c2)OCO3)[C@H](CO)O1)NC1Cc2ccccc2C1 | · | -4 | · | · | ·
O=C(Nc1nc(-c2ccccn2)cs1)c1ccc([N+](=O)[O-])o1 | 1 | 61* | 47 | ? | 17µM*
C[C@H](CO)N1C[C@H](C)[C@@H](CN(C)S(=O)(=O)c2cccs2)Oc2c(NC(=O)C3CCOCC3)cccc2C1=O | · | -6 | · | · | ·
O=C(C[C@@H]1C=C[C@H](NC(=O)Nc2cc(F)ccc2F)[C@H](CO)O1)NCc1ccccn1 | · | 8 | · | · | ·
Oc1cccc2c(-c3nn[nH]n3)ccnc12 | · | 68* | · | · | 10µM*
N#C[C@@H]1[C@@H](c2ccc(-c3ccc(F)cc3)cc2)[C@H](CO)N1c1nc(-c2ccccc2)cs1 | · | 56* | · | · | 58µM*
C[C@H](CO)N1C[C@H](C)[C@H](CN(C)C(=O)Nc2ccc(C(F)(F)F)cc2)Oc2c(NS(=O)(=O)c3ccc(F)cc3)cccc2C1=O | · | -3 | · | · | ·
Cc1ccc(Nc2c(-c3ccccn3)nc3cccc(C)n23)cc1 | 56* | 56* | 59* | -80* | 20µM*
Cc1ccsc1C(=O)OCc1nnc(-c2ccccc2)o1 | · | -2 | · | · | ·
CC(=O)c1cccc(-c2ccc3c(=O)[nH]c(Nc4ccccc4)cc3c2)c1 | -1 | 33* | 3 | 31 | -21%
C[C@@H]1CN([C@@H](C)CO)C(=O)c2cc(NC(=O)Cc3ccccc3)ccc2O[C@H]1CN(C)Cc1ccncc1 | · | -16 | · | · | ·
COCC(=O)Nc1ccc2c(c1)C(=O)N(C)C[C@@H](OC)[C@H](C)CN(C(=O)Cc1cccnc1)[C@H](C)CO2 | · | 1 | · | · | ·
SMILES | HIF activator | ARNT-TACC3 inh | T cruzi inh | AI-2 QS mod | ARNT Alpha ctr-1 | others
CN(C)CCCNC(=O)c1ccc(-c2cc(O)c3ncccc3c2)cc1 | · | 60* | · | · | 14µM*
Cc1nnc(NC(=O)c2ccc(S(=O)(=O)N3CCCCC3)cc2)o1 | · | · | · | · | · | ARNT Alpha ctr-2=>136
Cc1ccc(/C=N/Nc2cn[nH]c(=O)n2)o1 | 0 | 57* | -21 | 1 | -11%
CC1CCN(S(=O)(=O)c2ccc(C(=O)Nc3nnc(-c4ccco4)o3)cc2)CC1 | 0 | 31 | -19 | 21 | · | ARNT Alpha ctr-2=>136
O=C(N[C@H]1CC[C@@H](CCn2cc(-c3ccccn3)nn2)O[C@@H]1CO)c1ccncc1 | · | 66* | · | · | 31µM*
C[C@@H]1CN([C@H](C)CO)S(=O)(=O)c2ccc(C3=CCCC3)cc2O[C@@H]1CN(C)C(=O)c1cnccn1 | · | 6 | · | · | ·
